The values below come from ChEMBL document CHEMBL5338743, “Identification of a Selective SCoR2 Inhibitor That Protects Against Acute Kidney Injury” (J Med Chem, 2023).

Molecules are shown by their SMILES. Activity calls are given as the source filed them. No cut-off for these calls is given here.

For series [1], the system named is Mus musculus. Nature of the series: Protection against ischemia/reperfusion induced acute kidney injury in mouse assessed as reduction in tubular lysis at 120 mg/kg, ip pretreated for 18 hrs followed by kidney injury surgery and measured after 24 hrs by H and E staining based analysis. It is filed as functional, organism-based. The conditions noted are these: time 42.0 hrs. A digest of the protocol:
(§1)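 Mice dosed i.p. 120 mg/kg 18 h before I/R surgery, kidneys harvested 24 h later, H&E-stained. Tubular lysis, brush-border loss and luminal debris scored 0–2 over more than five fields per animal; n=5 mice per group, vehicle controls.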

Another series is filed under the species Homo sapiens. The series can be described thus: Selectivity index, ratio of IC50 for inhibition of human recombinant AKR1B1 expressed in Escherichia coli BL21-CodonPlus competent cells to IC50 for inhibition of human recombinant SCoR2 expressed in Escherichia coli BL21-CodonPlus competent cells. In a few lines: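 Purified enzyme at 200 nM (SCoR2 with 100 μM SNO-CoA; AKR1B1 with 100 μM methylglyoxylate) in 50 mM phosphate pH 7.0 with serial inhibitor dilutions; started with 100 μM NADPH, 2 min. Rate from 340 nm decrease, normalized to 20 nM protein activity; IC50 fitted, n=3. Selectivity taken as AKR1B1/SCoR2 IC50 ratio.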

Series [2] can be described thus: In vivo inhibition of SCoR2 in C57BL/6J mouse assessed as reduction in SNO-CoA metabolic activity in kidneys at 120 mg/kg body weight, ip administered as single dose into abdomen measured after 18 hrs relative to control. It is filed as functional. A digest of the protocol:
(§2)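 Single i.p. injection into the mouse abdomen, DMSO vehicle; organs collected 18 h later. Tissues homogenized in 50 mM phosphate pH 7.0, 150 mM NaCl, EDTA/DTPA, then clarified; lysate started reactions with 200 μM SNO-CoA and 100 μM NADPH, 2 min, NADPH loss monitored, in triplicate. Compared with vehicle and SCoR2−/− kidneys.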

Series [3] has as its system Mus musculus. The series can be described thus: Protection against ischemia/reperfusion induced acute kidney injury in mouse assessed as reduction in PKM2 activity in kidney at 120 mg/kg, ip pretreated for 18 hrs followed by kidney injury surgery and measured after 24 hrs by colorimetric pyruvate kinase activity assay. The conditions noted are these: time 42.0 hrs.
Series [4] has as its system Mus musculus. Nature of the series: Protection against ischemia/reperfusion induced acute kidney injury in mouse assessed as reduction in loss of brush borders at 120 mg/kg, ip pretreated for 18 hrs followed by kidney injury surgery and measured after 24 hrs by H and E staining based analysis. The class given is functional, organism-based. The conditions noted are these: time 42.0 hrs. A digest of the protocol:
as §1

In series [5] the test system is Mus musculus. Nature of the series: In vivo inhibition of SCoR2 in C57BL/6J mouse assessed as reduction in SNO-CoA metabolic activity in spleen at 120 mg/kg body weight, ip administered as single dose into abdomen measured after 18 hrs. It is filed as functional, organism-based. In a few lines:
as §2

The subject of series [6] is Mus musculus. Nature of the series: Protection against ischemia/reperfusion induced acute kidney injury in mouse assessed as reduction in blood urea nitrogen level at 120 mg/kg, ip pretreated for 18 hrs followed by kidney injury surgery and measured after 24 hrs. It is filed as functional, organism-based. The settings on record: time 42.0 hrs. In a few lines:
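Male mice (9–11 weeks, 25–28 g) given i.p. dose 18 h before ischemia–reperfusion AKI surgery under isoflurane; serum taken 24 h after reperfusion. Creatinine and BUN measured by a clinical laboratory; DMSO-treated controls.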

Series [7] can be described thus: Drug uptake in mouse serum at 120 mg/kg body weight, ip measured at 24 hrs post injection by HPLC/mass spectrometry analysis. The class given is ADME, organism-based. The settings on record: in vivo. In a few lines: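 Serum collected 24 h after i.p. injection; compound level measured by HPLC/mass spectrometry.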
Series [8] relates to Mus musculus. Nature of the series: Protection against ischemia/reperfusion induced acute kidney injury in mouse assessed as increase in SNO-PKM2 level in kidney at 120 mg/kg, ip pretreated for 18 hrs followed by kidney injury surgery and measured after 24 hrs by Western blot analysis. The class given is functional, organism-based. The conditions noted are these: time 42.0 hrs. A digest of the protocol:
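Kidneys from sham or I/R mice (120 mg/kg i.p. or DMSO) homogenized in HEN buffer with MMTS, then SDS/MMTS blocking at 50°C for 20 min and acetone-precipitated. 2 mg lysate captured on thiopropyl-Sepharose with 50 mM ascorbate, 4 h in the dark; no-ascorbate controls. PKM2 detected by western blot and normalized to input PKM2, n=3.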
On the technique in general: A western blot detects proteins with antibodies after separation by electrophoresis.

A word on the inhibition in vivo: it is the drop in the measured response relative to a control, in per cent. As for `O=C1NC(=O)C2(N1)c1ccccc1-c1ccc(C3CC3)cc12` (centres undefined), the outcome with Mus musculus [1], in the series with Mus musculus [3], in the series with Mus musculus [4], in the series on Mus musculus [6] and with Mus musculus [8] was Active. In addition, in the series listed under Homo sapiens, the Ratio IC50 amounted to 9.7. Also, the inhibition in vivo at 120 mg/kg in series [2] was found to be 80%. Also, the inhibition entry in the series on Mus musculus [5] was “Active”. Also, in series [7], the Drug uptake result is on record as “Active”.
